Source: ChEMBL document CHEMBL1781959, “Synthesis and in vitro antitumor activity of substituted quinazoline and quinoxaline derivatives: search for anticancer agent” (Eur J Med Chem, 2011)

Assays:
Type in all cases: functional
SN12C = assay: Anticancer activity against human SN12C cells assessed as cell growth promotion at 10^-5 M after 48 hrs by SRB assay relative to control
MDA-MB-468 = assay: Anticancer activity against human MDA-MB-468 cells assessed as cell growth promotion at 10^-5 M after 48 hrs by SRB assay relative to control
OVCAR-8 = assay: Anticancer activity against human OVCAR8 cells assessed as cell growth promotion at 10^-5 M after 48 hrs by SRB assay relative to control
SF-295 = assay: Anticancer activity against human SF295 cells assessed as cell growth promotion at 10^-5 M after 48 hrs by SRB assay relative to control
SF-268 = assay: Anticancer activity against human SF268 cells assessed as cell growth promotion at 10^-5 M after 48 hrs by SRB assay relative to control
U-251 = assay: Anticancer activity against human U251 cells assessed as cell growth promotion at 10^-5 M after 48 hrs by SRB assay relative to control
SK-MEL-5 = assay: Anticancer activity against human SK-MEL-5 cells assessed as cell growth promotion at 10^-5 M after 48 hrs by SRB assay relative to control
LOX IMVI = assay: Anticancer activity against human LOXIMVI cells assessed as cell growth promotion at 10^-5 M after 48 hrs by SRB assay relative to control
M14 = assay: Anticancer activity against human M14 cells assessed as cell growth promotion at 10^-5 M after 48 hrs by SRB assay relative to control
A549 = assay: Anticancer activity against human A549 cells assessed as cell growth promotion at 10^-5 M after 48 hrs by SRB assay relative to control
MDA-MB-231 = assay: Anticancer activity against human MDA-MB-231 cells assessed as cell growth promotion at 10^-5 M after 48 hrs by SRB assay relative to control
MOLT-4 = assay: Anticancer activity against human MOLT4 cells assessed as cell growth promotion at 10^-5 M after 48 hrs by SRB assay relative to control
HCC 2998 = assay: Anticancer activity against human HCC2998 cells assessed as cell growth promotion at 10^-5 M after 48 hrs by SRB assay relative to control
HCT-116 = assay: Anticancer activity against human HCT116 cells assessed as cell growth promotion at 10^-5 M after 48 hrs by SRB assay relative to control
ACHN = assay: Anticancer activity against human ACHN cells assessed as cell growth promotion at 10^-5 M after 48 hrs by SRB assay relative to control
COLO 205 = assay: Anticancer activity against human COLO205 cells assessed as cell growth promotion at 10^-5 M after 48 hrs by SRB assay relative to control
OVCAR-3 = assay: Anticancer activity against human OVCAR3 cells assessed as cell growth promotion at 10^-5 M after 48 hrs by SRB assay relative to control
CCRF-CEM = assay: Anticancer activity against human CCRF-CEM cells assessed as cell growth promotion at 10^-5 M after 48 hrs by SRB assay relative to control
NCI-H226 = assay: Anticancer activity against human NCI-H226 cells assessed as cell growth promotion at 10^-5 M after 48 hrs by SRB assay relative to control
[1] = Anticancer activity against human […] cells assessed as cell growth promotion at 10^-5 M after 48 hrs by SRB assay relative to control
IGROV-1 = assay: Anticancer activity against human IGROV1 cells assessed as cell growth promotion at 10^-5 M after 48 hrs by SRB assay relative to control
RXF 393 = assay: Anticancer activity against human RXF393 cells assessed as cell growth promotion at 10^-5 M after 48 hrs by SRB assay relative to control
NCI-H23 = assay: Anticancer activity against human NCI-H23 cells assessed as cell growth promotion at 10^-5 M after 48 hrs by SRB assay relative to control
TK-10 = assay: Anticancer activity against human TK10 cells assessed as cell growth promotion at 10^-5 M after 48 hrs by SRB assay relative to control
UACC-257 = assay: Anticancer activity against human UACC257 cells assessed as cell growth promotion at 10^-5 M after 48 hrs by SRB assay relative to control
MDA-MB-435 = assay: Anticancer activity against human MDA-MB-435 cells assessed as cell growth promotion at 10^-5 M after 48 hrs by SRB assay relative to control
K562 = assay: Anticancer activity against human K562 cells assessed as cell growth promotion at 10^-5 M after 48 hrs by SRB assay relative to control
HT-29 = assay: Anticancer activity against human HT-29 cells assessed as cell growth promotion at 10^-5 M after 48 hrs by SRB assay relative to control
SNB-19 = assay: Anticancer activity against human SNB19 cells assessed as cell growth promotion at 10^-5 M after 48 hrs by SRB assay relative to control
SK-MEL-28 = assay: Anticancer activity against human SK-MEL-28 cells assessed as cell growth promotion at 10^-5 M after 48 hrs by SRB assay relative to control
CAKI-1 = assay: Anticancer activity against human Caki1 cells assessed as cell growth promotion at 10^-5 M after 48 hrs by SRB assay relative to control
NCI/ADR-RES = assay: Anticancer activity against human NCI/ADR-RES cells assessed as cell growth promotion at 10^-5 M after 48 hrs by SRB assay relative to control
Malme-3M = assay: Anticancer activity against human MALME-3M cells assessed as cell growth promotion at 10^-5 M after 48 hrs by SRB assay relative to control
HL-60(TB) = assay: Anticancer activity against human HL-60(TB) cells assessed as cell growth promotion at 10^-5 M after 48 hrs by SRB assay relative to control
How it was run: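 NCI-60 single-dose screen: compound at 10^-5 M, 48 h at 37 °C, 5% CO2; cells grown in RPMI 1640 with 5% FBS and 2 mM L-glutamine, pre-incubated 24 h before dosing. Adherent cells fixed with cold TCA; endpoint is sulforhodamine B protein staining. Percent growth of treated cells is reported relative to untreated control.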

MCF7 = assay: Anticancer activity against human MCF7 cells assessed as cell growth promotion at 10^-5 M after 48 hrs by SRB assay relative to control
PC-3 = assay: Anticancer activity against human PC3 cells assessed as cell growth promotion at 10^-5 M after 48 hrs by SRB assay relative to control
SF-539 = assay: Anticancer activity against human SF539 cells assessed as cell growth promotion at 10^-5 M after 48 hrs by SRB assay relative to control
UACC-62 = assay: Anticancer activity against human UACC62 cells assessed as cell growth promotion at 10^-5 M after 48 hrs by SRB assay relative to control
HOP-62 = assay: Anticancer activity against human HOP62 cells assessed as cell growth promotion at 10^-5 M after 48 hrs by SRB assay relative to control
KM12 = assay: Anticancer activity against human KM12 cells assessed as cell growth promotion at 10^-5 M after 48 hrs by SRB assay relative to control
NCI-H322M = assay: Anticancer activity against human NCI-H322M cells assessed as cell growth promotion at 10^-5 M after 48 hrs by SRB assay relative to control
UO-31 = assay: Anticancer activity against human UO31 cells assessed as cell growth promotion at 10^-5 M after 48 hrs by SRB assay relative to control
OVCAR-5 = assay: Anticancer activity against human OVCAR5 cells assessed as cell growth promotion at 10^-5 M after 48 hrs by SRB assay relative to control
EKVX = assay: Anticancer activity against human EKVX cells assessed as cell growth promotion at 10^-5 M after 48 hrs by SRB assay relative to control
HCT-15 = assay: Anticancer activity against human HCT15 cells assessed as cell growth promotion at 10^-5 M after 48 hrs by SRB assay relative to control
DU-145 = assay: Anticancer activity against human DU145 cells assessed as cell growth promotion at 10^-5 M after 48 hrs by SRB assay relative to control
SR = assay: Anticancer activity against human SR cells assessed as cell growth promotion at 10^-5 M after 48 hrs by SRB assay relative to control
786-0 = assay: Anticancer activity against human 786-0 cells assessed as cell growth promotion at 10^-5 M after 48 hrs by SRB assay relative to control

SMILES: Brc1cccc(/C=C/c2nc3ccccc3nc2SCc2nc3ccccc3[nH]2)c1
- Activity (SN12C): 88.36%
- Activity (MDA-MB-468): 101%
- Activity (OVCAR-8): 97.32%
- Activity (SF-295): 100%
- Activity (SF-268): 94.82%
- Activity (U-251): 90.27%
- Activity (SK-MEL-5): 96.24%
- Activity (LOX IMVI): 91.83%
- Activity (M14): 102%
- Activity (A549): 100%
- Activity (MDA-MB-231): 93.29%
- Activity (MOLT-4): 84.4%
- Activity (HCC 2998): 99.44%
- Activity (HCT-116): 78.83%
- Activity (ACHN): 102%
- Activity (COLO 205): 119%
- Activity (OVCAR-3): 92.52%
- Activity (CCRF-CEM): 99.77%
- Activity (NCI-H226): 96.35%
- Activity [1]: 108%
- Activity (IGROV-1): 101%
- Activity (RXF 393): 105%
- Activity (NCI-H23): 93.86%
- Activity (TK-10): 103%
- Activity (UACC-257): 93.79%
- Activity (MDA-MB-435): 90.95%
- Activity (K562): 79.2%
- Activity (HT-29): 94.19%
- Activity (SNB-19): 94.19%
- Activity (SK-MEL-28): 86.57%
- Activity (CAKI-1): 69.32%
- Activity (NCI/ADR-RES): 89.75%
- Activity (Malme-3M): 86.98%
- Activity (HL-60(TB)): 96.53%
- Activity (MCF7): 61.74%
- Activity (PC-3): 125%
- Activity (SF-539): 101%
- Activity (UACC-62): 79.86%
- Activity (HOP-62): 97.73%
- Activity (KM12): 90.27%
- Activity (NCI-H322M): 95.01%
- Activity (UO-31): 63.7%
- Activity (OVCAR-5): 94.9%
- Activity (EKVX): 79.01%
- Activity (HCT-15): 101%
- Activity (DU-145): 97.76%
- Activity (SR): 97.29%
- Activity (786-0): 95.67%
